Data set [1] deals with T1, carboxylesterase 1 (CES1) (Homo sapiens, UniProt P23141).
T1 sequence (P23141 18-567): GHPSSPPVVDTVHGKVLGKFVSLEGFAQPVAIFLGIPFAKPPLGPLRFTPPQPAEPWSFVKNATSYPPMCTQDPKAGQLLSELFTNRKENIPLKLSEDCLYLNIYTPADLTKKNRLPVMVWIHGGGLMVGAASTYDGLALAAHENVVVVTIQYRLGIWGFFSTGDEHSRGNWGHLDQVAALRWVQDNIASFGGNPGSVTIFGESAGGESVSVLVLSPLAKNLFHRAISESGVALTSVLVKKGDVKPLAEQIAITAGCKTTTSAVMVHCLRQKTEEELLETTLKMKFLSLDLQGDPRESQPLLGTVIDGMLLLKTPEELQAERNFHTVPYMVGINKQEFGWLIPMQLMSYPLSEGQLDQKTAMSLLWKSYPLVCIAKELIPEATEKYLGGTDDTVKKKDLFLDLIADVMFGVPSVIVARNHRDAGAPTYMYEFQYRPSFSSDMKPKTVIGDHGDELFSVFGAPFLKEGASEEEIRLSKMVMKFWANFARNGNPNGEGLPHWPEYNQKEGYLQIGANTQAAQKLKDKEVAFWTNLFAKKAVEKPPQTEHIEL
Briefly: Concentration response curves for inhibition of CES1. Type of data set: biochemical. As to conditions: 200 μM OST, CES1 S9; for IC50: read-out: IC50 (kratom alkaloids), alkaloid 0–128 μM, 1% DMSO. In short, it runs like this:
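CES1 S9 (supernatant, 9000g, from sonicated Flp-In-293 cells expressing wild-type CES1) at 20 μg/mL in 50 mM phosphate buffer. Test compound at 0–128 μM, or extracts at 0–128 μg/mL, in 1% DMSO with 200 μM oseltamivir, 15 min at 37°C. Stopped with 4 volumes acetonitrile containing ritalinic acid internal standard. Oseltamivir carboxylate measured by LC-MS/MS and expressed relative to DMSO control; IC50 fitted by modified Hill equation.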

In data set [2] the target is T1, carboxylesterase 1 (CES1). As to the kind of experiment: Time-dependent inhibition of CES1. Type of data set: biochemical. As to conditions: for Ratio of Preincubation to No Preincubation (IC50, alkaloids): 30 min preincubation; for IC50: mean ± S.E., 200 μM OST.
Data set [3] has as its target T1, carboxylesterase 1 (CES1). As to the kind of experiment: Reversible inhibition kinetics of CES1. It counts as biochemical. As to conditions: for α (reversible inhibition type): 1 = noncompetitive, infinity = competitive, between = mixed-type; for α (reversible inhibition type) / Vmax: mean ± S.D.; for Vmax: OC formation, fit parameter, triplicate experiments; for type of reversible inhibition of CES1: from modified Michaelis-Menten model.

The conditions of data set [4]: human, 2g dose of kratom; cited from earlier work.
Setting [5] is: Preincubation 30 min with CES1 S9.

Values joined by “and” are separate entries in the source; they are usually repeats but may differ in a detail not shown here. Equal values may be shown once. “Also recorded” adds a separate entry of the source.

As a reminder, the IC50 is the concentration that inhibits the measured activity by half. Take `C=C[C@H]1CN2CCc3c([nH]c4cccc(OC)c34)[C@@H]2C[C@@H]1/C(=C\OC)C(=O)OC` [paynantheine]: in data set [1], the “concentration dependence of CES1 inhibition” value is listed as “concentration-dependent reversible inhibition”; the IC50 was 32.9 µM and < 50 µM. Moreover, in data set [2], the “Ratio of Preincubation to No Preincubation (IC50, alkaloids)” value was determined as 1.38. In addition, in data set [2] (No preincubation), the IC50 was 32.9 ± 7.2 µM. Also, inhibition in data set [2] (setting [5]) was half-maximal at 45.6 ± 14.1 µM (IC50). Further, in data set [3], the “α (reversible inhibition type)” value is given as 8.439 ± 6.336, the Vmax came to 232.2 ± 18.38 nmol/min/mg protein and the “type of reversible inhibition of CES1” value is given as “mixed-type reversible inhibitors; also recorded: mixed competitive-noncompetitive inhibition; also recorded: mixed competitive-noncompetitive inhibitors”.
One may read the Cmax as the peak of the concentration-time curve. `CC[C@@H]1CN2CCc3c([nH]c4cccc(OC)c34)[C@H]2C[C@@H]1/C(=C\OC)C(=O)OC` [speciociliatine]: the “concentration dependence of CES1 inhibition” value in data set [1] is given as “concentration-dependent reversible inhibition”. Besides, the “Ratio of Preincubation to No Preincubation (IC50, alkaloids)” value in data set [2] is 1.18. Further, the IC50 turned out to be 18.1 ± 4 µM in data set [2] (No preincubation) and 21.4 ± 2.48 µM in data set [2] (setting [5]). For the same compound, the “α (reversible inhibition type)” value in data set [3] came out at 2.817 ± 1.666. Besides, the Vmax in data set [3] came out at 210.5 ± 41.43 nmol/min/mg protein. Besides, the “type of reversible inhibition of CES1” value is reported as “mixed competitive-noncompetitive inhibitors” in data set [3] and “mixed-type reversible inhibitors; also recorded: mixed competitive-noncompetitive inhibition” in data set [3] (listed as Speciociliatine). Further, the Cmax in data set [4] is 308 nM.
As to `CC[C@H]1CN2CCc3c([nH]c4cccc(OC)c34)[C@@H]2C[C@@H]1/C(=C\OC)C(=O)OC` [speciogynine], in data set [1], the “concentration dependence of CES1 inhibition” value is “concentration-dependent reversible inhibition” and the IC50 stood at 54.3 µM. The “Ratio of Preincubation to No Preincubation (IC50, alkaloids)” value in data set [2] amounted to 1.22. Also, half-maximal inhibition in data set [2] (setting [5]) (IC50) required 66.2 ± 29 µM.
For the compound corynantheidine, the “concentration dependence of CES1 inhibition” value in data set [1] was “concentration-dependent reversible inhibition”. Also, the “Ratio of Preincubation to No Preincubation (IC50, alkaloids)” value in data set [2] was determined as 0.993. In data set [3], the “α (reversible inhibition type)” value turned out to be 8.767 ± 2.734 and the “type of reversible inhibition of CES1” value is “mixed-type reversible inhibitors; also recorded: mixed competitive-noncompetitive inhibition; also recorded: mixed competitive-noncompetitive inhibitors”.
For the compound mitragynine, in data set [1], the “concentration dependence of CES1 inhibition” value is listed as “concentration-dependent reversible inhibition”; the IC50 is 38.9 µM and < 50 µM. Besides, the “Ratio of Preincubation to No Preincubation (IC50, alkaloids)” value in data set [2] is 0.868. This compound also came in with an IC50 in data set [2] (No preincubation) of 38.9 ± 16.3 µM. Besides, half-maximal inhibition in data set [2] (setting [5]) (IC50) was put at 33.8 ± 5.47 µM. In data set [3], the “α (reversible inhibition type)” value is on record as “∞”, the Vmax came out at 224.2 ± 24.37 nmol/min/mg protein and the “type of reversible inhibition of CES1” value is reported as “purely competitive inhibitor; also recorded: pure competitive inhibition”.

Source of the values: publication PMC10606955 (Chemico-biological interactions, 2023).
